A selection: hits, their analogues and other compounds. The true share with any hit is near 5.8%.
T cruzi growth-1: T. cruzi intracellular proliferation inhibitors, primary screen, cell-based, beta-gal Tulahuen parasites, NIH3T3 host, luminescence; T. cruzi beta-gal in NIH3T3, GalScreen luminescence, 90 h; inhibition, % at 8.34 µM; actives 5.9% (n = 77,000); AID 624255, 2012;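 active = mean inhibition above about 93%, with at least 55% of replicates each passing it, limit read from the data, passing the limit was not always enough; inconclusive = only one of those two conditions holds; inactive = neither condition holds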
KDM4C inh: inhibitors of GASC-1 (KDM4C) histone demethylase, primary screen, biochemical, single concentration HTS. GST-KDM4C 2-372, H3K9me3 peptide, LANCE TR-FRET. inhibition, % at 12.5 µM. actives 0.15% (n = 96,000);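 active = mean replicate inhibition above about 25%, with at least 55% of replicates also reaching it, limit read from the data, passing the limit was not always enough; inconclusive = only one of those two conditions met; inactive = neither condition met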
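Compound: one test concentration per compound; Material: GST-GASC-1 enzyme fragment 2-372; Amount: GASC-1 enzyme at 10 nM final in reaction; Also added: H3K9me3 peptide substrate, Fe(II), 2-oxoglutarate; Technique: LANCE TR-FRET; Times: 30 min demethylation and 1 h detection at room temperature.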
IDH1 R132H inh: inhibitors of IDH1 R132H reductase, primary screen, biochemical, plate reader, single point; actives 0.18% (n = 70,000); diaphorase/resazurin fluorescence, 60 min; inhibition, % at 10 µM; Isocitrate dehydrogenase [NADP] cytoplasmic (Homo sapiens), O75874; in the data active = inhibition above about 34%; inconclusive = no clear call, values can overlap the other calls; inactive = below about 11%;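 note: 0% = DMSO and 100% = no enzyme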
Target sequence (O75874 whole entry R132H): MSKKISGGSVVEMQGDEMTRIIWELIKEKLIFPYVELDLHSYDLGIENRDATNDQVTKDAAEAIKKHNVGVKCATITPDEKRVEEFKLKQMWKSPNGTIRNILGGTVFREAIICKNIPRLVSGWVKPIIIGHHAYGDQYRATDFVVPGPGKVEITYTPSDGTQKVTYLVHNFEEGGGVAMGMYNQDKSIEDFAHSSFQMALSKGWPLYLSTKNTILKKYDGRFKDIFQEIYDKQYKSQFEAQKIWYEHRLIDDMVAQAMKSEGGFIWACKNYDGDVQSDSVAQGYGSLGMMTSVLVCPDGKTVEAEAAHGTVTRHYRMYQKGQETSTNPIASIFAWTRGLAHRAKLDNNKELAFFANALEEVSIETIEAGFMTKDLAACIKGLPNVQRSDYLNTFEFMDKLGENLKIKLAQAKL
Pf Dd2 growth: P. falciparum Dd2 growth inhibitors, primary screen, SYBR Green fluorescence, single dose replicates. AID 1159554, 2015. activity change, % at 10 µM. 72 h; active compounds read low. actives 2.3% (n = 94,000); in the data active = activity change below about -80%; inconclusive = no clear call, values can overlap the other calls
T cruzi growth-2: T. cruzi intracellular proliferation inhibitors, confirmation, cell-based, NIH3T3 host, beta-gal parasite, luminescence, cherry-pick. shares compounds with T cruzi growth-1. T. cruzi beta-gal in NIH3T3, GalScreen luminescence, 90 h. inhibition, % at 8.35 µM. actives 72% (n = 5,600). AID 651739, 2012;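 active = mean replicate inhibition above about 95% and at least 55% of replicates individually reaching it, limit read from the data; inconclusive = only one of the two criteria is met; inactive = neither criterion is met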
T cruzi growth-3: inhibitors of intracellular T. cruzi replication, confirmation, NIH3T3 host cells, beta-gal parasites, cherry-pick, set 2; shares compounds with T cruzi growth-1; T. cruzi beta-gal in NIH3T3, GalScreen luminescence, 90 h; inhibition, % at 2.09 µM; actives 21% (n = 5,600); AID 651740, 2012;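 active = mean inhibition above about 95%, with at least 55% of replicates also reaching it, limit read from the data; inconclusive = meets just one of the two conditions; inactive = meets neither condition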;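 note: plate controls were neutral control median for no effect and positive control median for full effect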
3T3 cytotox: cytotoxicity in mouse NIH/3T3 fibroblasts, confirmation, cytotoxicity control for T. cruzi proliferation inhibitor project, cell-based, cherry-pick, single point; shares compounds with T cruzi growth-1; NIH/3T3 viability, CellTiter-Glo ATP luminescence, 90 h; cytotoxicity (signal decrease), % at 8.35 µM; actives 14% (n = 5,600);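 active = mean signal decrease across replicates above about 35% based on untreated-well scatter, with enough replicates individually passing, limit read from the data; inconclusive = no rule stated though some were filed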;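 note: 0% = median of neutral control wells and 100% = median of positive control wells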
3T3 cytotox 2: NIH/3T3 fibroblast cytotoxicity, confirmation, cytotoxicity control, cell-based, cherry-pick, single point, set 2; shares compounds with T cruzi growth-1; NIH/3T3 viability, CellTiter-Glo ATP luminescence, 90 h; inhibition, % at 24.9 µM; actives 56% (n = 5,600);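 active = mean loss of cell viability signal at or above a set limit, and enough replicates individually reaching it; inconclusive = meets only the mean limit or only the replicate share; inactive = meets neither condition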;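 note: 0% = median of neutral control wells and 100% = median of positive control wells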
* hit, by the source's call; ? = inconclusive; . = no result given.

SMILES | T cruzi growth-1 | KDM4C inh | IDH1 R132H inh | Pf Dd2 growth | T cruzi growth-2 | T cruzi growth-3 | 3T3 cytotox | 3T3 cytotox 2
CC(=O)Nc1ccc2c(c1)C(=O)N(C)[C@@H]1CC[C@@H](CC(=O)NCCCN3CCOCC3)O[C@H]1CO2 | 6.9 | -0.1 | . | 23.4 | . | . | . | .
CSc1ccccc1NC(=O)C(C)n1nc(C)c([N+](=O)[O-])c1C (stereo not given) | . | . | 0.2 | . | . | . | . | .
C[C@H](CO)N1C[C@H](C)[C@H](CN(C)C(=O)Nc2ccc3c(c2)OCO3)Oc2cc(C#Cc3ccccc3)ccc2S1(=O)=O | 130.7* | -0.4 | 0.2 | -79.5 | 108.1* | 94.3 | -18.0 | 19.4
COc1ccc(S(=O)(=O)Nc2cccc3c2O[C@@H](CN(C)Cc2ccc(Cl)c(Cl)c2)[C@H](C)CN([C@@H](C)CO)C3=O)cc1 | 102.0* | 0.0 | 0.8 | -39.5 | 110.5* | 1.4 | 13.7 | 17.8
COCC(=O)N1CCCCN2[C@@H](CO)[C@H](c3ccc(-c4ccc(OC)cc4)cc3)[C@@H]2C1 | 104.3* | 0.3 | . | 24.4 | 71.7 | 51.9 | 17.7 | 18.6
CCC(=O)N1CC[C@H]2[C@@H]1c1cc(-c3cccc(OC)c3)ccc1N(C)[C@H]2CO | 99.1* | 0.2 | . | -1.2 | 101.3* | 76.7 | 11.4 | -4.0
C[C@H]1CN([C@@H](C)CO)S(=O)(=O)c2ccc(C3=CCCC3)cc2O[C@@H]1CN(C)Cc1cccnc1 | 102.9* | 1.9 | 7.0 | -62.6 | 104.6* | 103.9* | 55.5* | 62.8*
CN(C)CC#Cc1ccc([C@@H]2[C@H](CO)N3CCCCN(C(=O)Nc4cc(F)ccc4F)C[C@@H]23)cc1 | ? | 3.9 | . | -38.9 | 93.0 | 72.6 | 9.4 | 98.0*
C[C@@H]1CN([C@@H](C)CO)C(=O)c2cc(NC(=O)CCCN(C)C)ccc2O[C@@H](C)CCCCO[C@H]1CN(C)CC1CCCCC1 | -5.5 | 2.3 | . | . | . | . | . | .
CS(=O)(=O)N1CC2(C1)[C@@H](c1ccccc1)[C@@H](CO)N2CC1CCCC1 | . | 1.7 | . | -32.6 | . | . | . | .
C[C@@H]1CN([C@H](C)CO)C(=O)c2ccccc2-c2ccccc2CO[C@H]1CN(C)S(=O)(=O)c1cccc(C#N)c1 | ? | -1.2 | . | -56.3 | 47.5 | 28.0 | 5.0 | 22.4
O=C(Nc1ccccc1F)N1CCCCN2[C@H](CO)[C@H](c3ccc(C4=CCCC4)cc3)[C@@H]2C1 | 109.9* | -1.7 | . | 1.0 | 109.3* | 62.1 | -6.3 | 12.8
COCC(=O)N1C[C@@H](C)[C@@H](OC)CN(C)C(=O)c2cc(NC(=O)Nc3cccc(F)c3)ccc2OC[C@H]1C | -16.5 | 0.4 | 0.1 | -1.5 | . | . | . | .
O=C(NC[C@@H]1[C@@H](c2ccccc2)[C@@H](CO)N1Cc1cccnc1)C1CCCCC1 | . | -0.4 | . | 0.1 | . | . | . | .
COc1ccc2c3c(n(C)c2c1)[C@H](CO)N(C(=O)C1CCC1)CC31CCN(C(=O)Nc2cccc(F)c2)CC1 | . | -0.1 | . | -64.5 | . | . | . | .
OC[C@@H]1[C@H](c2ccc(C#Cc3ccccc3)cc2)[C@@H]2CN(CC3CCOCC3)CCCCN12 | 104.4* | -0.7 | . | -11.5 | 106.0* | 81.3 | 31.7 | 103.2*
O=S(=O)(c1cccs1)N1CCCCN2[C@H](C1)[C@H](c1ccc(-c3ccccc3)cc1)[C@@H]2CO | 100.8* | -1.0 | . | 9.5 | 107.7* | 94.0 | 14.5 | ?
COc1ccccc1C#Cc1cnc2c(c1)C(=O)N([C@@H](C)CO)C[C@@H](C)[C@H](CN(C)S(=O)(=O)c1cn(C)cn1)O2 | . | -1.5 | . | -13.4 | . | . | . | .
Cc1ccc(S(=O)(=O)Nc2ccc3c(c2)C(=O)N([C@H](C)CO)C[C@H](C)[C@H](CN(C)C(=O)Nc2cccc4ccccc24)OCCCC[C@H](C)O3)cc1 | 91.6 | -0.3 | . | -66.6 | . | . | . | .
C[C@@H]1CN([C@@H](C)CO)S(=O)(=O)c2ccc(C3=CCCC3)cc2O[C@H]1CN(C)Cc1cccnc1 | ? | -0.4 | 76.8* | -12.1 | 105.2* | 99.3* | 47.2* | 45.8*
C/C=C/c1ccc(C2[C@@H]3CN(C(=O)Nc4ccc5c(c4)OCO5)C[C@H]2N3)cc1 (stereo not given in full) | . | 4.3 | . | -36.8 | . | . | . | .
C[C@H]1CN([C@@H](C)CO)S(=O)(=O)c2ccc(C#Cc3ccccn3)cc2O[C@H]1CN(C)Cc1cccc(F)c1 | 125.2* | 1.8 | -4.2 | -73.9 | 108.5* | 82.7 | -10.1 | -13.3
C[C@@H]1CN([C@@H](C)CO)C(=O)Cc2cc(NC(=O)C3CCCCC3)ccc2O[C@@H]1CN(C)CC1CC1 | 97.2* | 0.2 | 0.2 | -7.7 | 20.6 | 10.2 | 3.3 | 7.5
CN(C)CC#Cc1ccc([C@H]2[C@H](CO)N3CCCCN(C(=O)Nc4cc(F)ccc4F)C[C@@H]23)cc1 | 104.9* | 4.8 | . | -54.9 | 99.0* | 43.2 | 23.7 | 57.6*
C[C@H]1CCCCO[C@@H](CN(C)Cc2ccc(C(F)(F)F)cc2)[C@@H](C)CN([C@@H](C)CO)C(=O)c2cc(NC(=O)Cc3ccccc3)ccc2O1 | 2.1 | -1.4 | 0.2 | -66.9 | . | . | . | .
COc1ccc(S(=O)(=O)Nc2cccc3c2O[C@H](CN(C)Cc2ccc(C(=O)O)cc2)[C@@H](C)CN([C@H](C)CO)C3=O)cc1 | -17.5 | 0.2 | 0.9 | 10.0 | . | . | . | .
CCC(=O)N1CCCCN2[C@H](CO)[C@H](c3ccc(C#Cc4ccccc4)cc3)[C@@H]2C1 | 117.0* | -0.7 | . | -13.8 | 103.8* | 85.0 | 51.5* | 58.0*
C[C@@H]1CN([C@@H](C)CO)C(=O)c2cc(NC(=O)Nc3ccc(F)cc3)ccc2O[C@@H](C)CCCCO[C@H]1CN(C)S(=O)(=O)c1ccccc1 | 105.9* | -0.5 | . | -73.0 | 111.5* | -48.9 | 13.7 | 5.0
CN1C(=O)c2cc(NC(=O)c3cnccn3)ccc2OC[C@H]2O[C@@H](CC(=O)N[C@@H]3CCN(Cc4ccccc4)C3)CC[C@H]21 | 106.6* | 2.2 | . | -14.0 | 97.1* | 88.5 | -27.1 | -20.3
